Measured values taken from ChEMBL document CHEMBL3244309, “Structure-activity relationships of aminoalkyl and -aryl glycosides having insulin-like activity” (1978).

Test system: Rattus norvegicus
Assay: In vivo insulin-like activity in rat omental adipose tissue assessed as stimulation of lipogenesis by measuring conversion of [14C]glucose to [14C]lipids at 500 mg/kg, ip after 2 hrs
Type: functional
Conditions: route intraperitoneal
Outline: (§1)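 Overnight-fasted female rats (140–150 g) given one ip injection of saccharide neutralized to pH 7.5 with 0.1 N HCl, together with [14C]glucose (2 μCi/rat), in physiological saline. Controls received the same solution without saccharide or insulin; insulin reference was 200 mU/kg. After 2 h, 14C incorporated per gram of tissue was measured: diaphragm glycogen and omental adipose total lipids. Mean of five animals, % above control.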

With NCCCCCCS[C@@H]1O[C@H](CO)[C@@H](O)[C@H](O)[C@@H]1O the Activity was 86%.

Test system: Rattus norvegicus
Assay: In vivo insulin-like activity in rat diaphragm muscle assessed as stimulation of glycogenolysis by measuring conversion of [14C]glucose to [14C]glycogen at 500 mg/kg, ip after 2 hrs
Type: functional
Conditions: route intraperitoneal, in the assay text read “glycogenesis” for “glycogenolysis”
Outline: as §1

In the case of NCCCCCCS[C@@H]1O[C@H](CO)[C@@H](O)[C@H](O)[C@@H]1O, the Activity is reported as 74%.

Test system: not listed separately
Assay: Insulin-like activity in albino CD rat fat cells assessed as stimulation of oxidation of [14C]glucose to 14CO2 at 100 ug/ml after 2 hrs by scintillation counting analysis relative to insulin
Type: functional
Conditions: not given

Compared with Nc1ccc(O[C@H]2O[C@H](CO)[C@@H](O)[C@H](O)[C@@H]2O)cc1, NCc1ccc(O[C@H]2O[C@H](CO)[C@@H](O)[C@H](O)[C@@H]2O)cc1 is higher in Activity: 2.9% for the first, 6.4% for the second.

First: NCCCCCCC(=O)NCCCCCCS[C@H]1O[C@H](CO)[C@@H](O)[C@H](O)[C@@H]1O
Second: NCCCCCCCCS[C@H]1O[C@H](CO)[C@@H](O)[C@H](O)[C@@H]1O
The Activity of the first is higher: 47.1% for the first, 0% for the second.

Going from NCCCCCCS[C@H]1O[C@H](CO)[C@@H](O)[C@H](O)[C@@H]1O to NCCCCCCS[C@@H]1O[C@H](CO)[C@@H](O)[C@H](O)[C@@H]1O, the Activity rises from 40.8% to 80%.

Going from NCCCCCCS to CSCCCCCCN, the Activity rises from 15.5% to 24.8%.

Compared with NCCCCCCSCC(O)CO (configuration not stated), NCCCCCCCS[C@H]1O[C@H](CO)[C@@H](O)[C@H](O)[C@@H]1O is higher in Activity: 6.9% for the first, 14.8% for the second.

Compared with O=C([O-])CCCCCS[C@H]1O[C@H](CO)[C@@H](O)[C@H](O)[C@@H]1O.[Na+], NCCCCCS[C@H]1O[C@H](CO)[C@@H](O)[C@H](O)[C@@H]1O is higher in Activity: 0% for the first, 6.1% for the second.

First: CCCCCCCS[C@H]1O[C@H](CO)[C@@H](O)[C@H](O)[C@@H]1O
Second: NCCCCCCS[C@@H]1O[C@H](CO)[C@@H](O)[C@H](O)[C@H]1O
The Activity of the first is lower: 0% for the first, 43.8% for the second.

First: CNCCCCCCS[C@H]1O[C@H](CO)[C@@H](O)[C@H](O)[C@@H]1O
Second: NCCCCCCS[C@H]1O[C@H](CO)[C@H](O)[C@@H](O)[C@@H]1O
The Activity of the first is lower: 0% for the first, 63.7% for the second.

First: CN(C)CCCCCCS[C@H]1O[C@H](CO)[C@@H](O)[C@H](O)[C@@H]1O
Second: NCCCCCCS[C@@H]1O[C@H](CO)[C@H](O)[C@@H](O)[C@@H]1O
The Activity of the first is lower: 0% for the first, 75.2% for the second.

First: C[N+](C)(C)CCCCCCS[C@H]1O[C@H](CO)[C@@H](O)[C@H](O)[C@@H]1O.[I-]
Second: NCCCCCCS[C@@H]1O[C@H](CO)[C@H](O)[C@H](O)[C@H]1O
The Activity of the first is lower: 0% for the first, 68.8% for the second.

N[C@@H]1O[C@H](CO)[C@@H](O)[C@H](O)[C@@H]1O and NC[C@H]1O[C@H](CO)[C@@H](O)[C@H](O)[C@@H]1O are the same in Activity: 0% for the first, 0% for the second.

NCCS[C@H]1O[C@H](CO)[C@@H](O)[C@H](O)[C@@H]1O and NCCCCS[C@H]1O[C@H](CO)[C@@H](O)[C@H](O)[C@@H]1O are the same in Activity: 0% for the first, 0% for the second.

Going from Nc1ccc(CS[C@H]2O[C@H](CO)[C@@H](O)[C@H](O)[C@@H]2O)cc1 to NCc1ccc(CS[C@H]2O[C@H](CO)[C@@H](O)[C@H](O)[C@@H]2O)cc1, the Activity rises from 0% to 9.2%.

First: NCc1ccccc1O[C@H]1O[C@H](CO)[C@@H](O)[C@H](O)[C@@H]1O
Second: NCCCCCCO[C@@H]1O[C@H](CO)[C@@H](O)[C@H](O)[C@H]1O
The Activity of the first is lower: 0% for the first, 23.3% for the second.

Going from NCCCCCCO[C@H]1O[C@H](CO)[C@@H](O)[C@H](O)[C@@H]1O to NCCCCCCS(=O)(=O)[C@H]1O[C@H](CO)[C@@H](O)[C@H](O)[C@@H]1O, the Activity rises from 23.3% to 33.3%.

Going from NCCCCCC(=O)N[C@@H]1O[C@H](CO)[C@@H](O)[C@H](O)[C@@H]1O to NCCCCCCC(=O)N[C@@H]1O[C@H](CO)[C@@H](O)[C@H](O)[C@@H]1O, the Activity rises from 2.6% to 20.5%.

First: NCCCCCCCC(=O)N[C@@H]1O[C@H](CO)[C@@H](O)[C@H](O)[C@@H]1O
Second: CC(=O)N[C@@H]1[C@@H](O)[C@H](O)[C@@H](CO)O[C@H]1SCCCCCCN
The Activity of the first is lower: 22.4% for the first, 36.3% for the second.

First: NCCCCCCS[C@H]1O[C@H](CO[C@H]2O[C@H](CO)[C@@H](O)[C@H](O)[C@@H]2O)[C@@H](O)[C@H](O)[C@@H]1O
Second: NCCCCCCS[C@H]1O[C@H](CO)[C@@H](O[C@H]2O[C@H](CO)[C@@H](O)[C@H](O)[C@@H]2O)[C@H](O)[C@@H]1O
The Activity of the first is lower: 21.6% for the first, 37.3% for the second.

Going from NCCCCCCS[C@H]1O[C@H](CO)[C@@H](O)[C@H](O[C@H]2O[C@H](CO)[C@@H](O)[C@H](O)[C@@H]2O)[C@@H]1O to NCCCCCCS[C@H]1O[C@H](CO)[C@@H](O)[C@H](O)[C@@H]1O[C@H]1O[C@H](CO)[C@@H](O)[C@H](O)[C@@H]1O, the Activity rises from 15.7% to 21.6%.

First: NCCCCCCS[C@@H]1O[C@H](CO)[C@@H](O)[C@H](O)[C@@H]1O[C@H]1O[C@H](CO)[C@@H](O)[C@H](O)[C@@H]1O
Second: NCCCCCCS[C@H]1O[C@H](CO)[C@@H](OC(N)=O)[C@H](O)[C@@H]1O
The Activity of the first is lower: 0% for the first, 64.2% for the second.

Going from C[C@H]1O[C@H](SCCCCCCN)[C@@H](O)[C@@H](O)[C@@H]1O to COC[C@H]1O[C@H](SCCCCCCN)[C@@H](O)[C@@H](O)[C@@H]1O, the Activity rises from 0% to 37.5%.

Work on NCCCCCCS[C@H]1O[C@H](COC(N)=O)[C@@H](O)[C@H](O)[C@@H]1O yielded an Activity of 102.9%.

Test system: not listed separately
Assay: Insulin-like activity in albino CD rat fat cells assessed as stimulation of oxidation of [14C]glucose to 14CO2 at 750 ug/ml after 2 hrs by scintillation counting analysis relative to insulin
Type: functional
Conditions: not given

Nc1ccc(O[C@H]2O[C@H](CO)[C@@H](O)[C@H](O)[C@@H]2O)cc1 gave an Activity of 23.9%.

Test system: not listed separately
Assay: Insulin-like activity in albino CD rat fat cells assessed as stimulation of oxidation of [14C]glucose to 14CO2 at 50 ug/ml after 2 hrs by scintillation counting analysis relative to insulin
Type: functional
Conditions: not given

Going from NCCCCCCS[C@H]1O[C@H](CO)[C@@H](O)[C@H](O)[C@@H]1O to NCCCCCCS[C@@H]1O[C@H](CO)[C@@H](O)[C@H](O)[C@@H]1O, the Activity falls from 132.4% to 109.7%.

Compared with NCCCCCCSC[C@@H](O)[C@@H](O)[C@H](O)[C@H](O)CO, NCCCCCCSC1O[C@H]([C@H](O)CO)[C@H](O)[C@@H]1O (some centres not stated) is higher in Activity: 0% for the first, 93.6% for the second.

Compared with NCCCCCCS[C@H]1O[C@H](CO)[C@H](O)[C@H](O)[C@@H]1O, CNC(=O)NC[C@H]1O[C@@H](SCCCCCCN)[C@@H](O)[C@@H](O)[C@@H]1O is higher in Activity: 109.9% for the first, 129% for the second.
